Legend:
[1] = tested on: KB; test: Concentration required to inhibit tumor cell growth in KB-V1 cells; type: functional, cell-based; conditions: Homo sapiens
Outline: (§1)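 Cytotoxicity was measured in paclitaxel-sensitive KB-3-1 cells and in KB-8-5 and KB-V1 cells, which express moderate and high P-glycoprotein respectively. Result is the average IC50 (nM) ± SEM; SEM is omitted where it is below 10% of the average.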

[2] = tested on: KB; test: Concentration required to inhibit tumor cell growth in KB-8-5 cells; type: functional, cell-based, Homo sapiens; outline: as §1
[3] = molecular target: Tubulin beta-1 chain (Homo sapiens, UniProt Q9H4B7); test: Percent inhibition of tubulin polymerization at 0.3 uM concentration; type: functional
[4] = Concentration required to inhibit tumor cell growth in KB-3-1 cells; type: functional, cell-based, Homo sapiens; outline: as §1

Chain of Tubulin beta-1 chain (Q9H4B7 whole entry): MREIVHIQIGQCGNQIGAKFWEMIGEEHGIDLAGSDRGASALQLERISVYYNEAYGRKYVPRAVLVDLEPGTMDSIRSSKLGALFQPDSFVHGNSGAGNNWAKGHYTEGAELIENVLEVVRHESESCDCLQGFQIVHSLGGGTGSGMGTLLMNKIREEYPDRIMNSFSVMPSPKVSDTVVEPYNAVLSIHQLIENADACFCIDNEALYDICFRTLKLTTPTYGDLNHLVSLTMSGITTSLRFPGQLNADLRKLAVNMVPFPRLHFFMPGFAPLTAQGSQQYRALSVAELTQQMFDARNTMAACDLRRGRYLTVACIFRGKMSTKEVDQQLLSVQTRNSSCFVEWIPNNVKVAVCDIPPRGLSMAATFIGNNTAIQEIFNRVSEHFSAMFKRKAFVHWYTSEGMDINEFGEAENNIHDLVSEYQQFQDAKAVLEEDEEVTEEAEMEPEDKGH

Compound | IC50 [1] | IC50 ([2]; Homo sapiens, KB) | inhibition [3] | IC50 ([4]; Homo sapiens, KB 3-1) | IC50 ([2]; kb) | IC50 ([4]; kb 3-1)
C=CC[C@@H](C(=O)N[C@H](C(=O)N(C)[C@H](/C=C(\C)C(=O)O)C(C)C)C(C)(C)C)C(C)(C)c1ccccc1 | > 6000 nM | 1200 nM | 63% | 1150 nM | – | –
C/C(=C\[C@H](C(C)C)N(C)C(=O)[C@@H](NC(=O)[C@@H](Cc1ccccc1)C(C)(C)c1ccccc1)C(C)(C)C)C(=O)O | > 6000 nM | 2240 nM | 46% | 1690 nM | – | –
CN[C@H](C(=O)N[C@H](C(=O)N(C)[C@H](/C=C(\C)C(=O)O)C(C)C)C(C)(C)C)C(C)(C)O | > 3000 nM | 293 nM | 40% | 151 nM | – | –
CN[C@H](C(=O)N(C)[C@H](C(=O)N(C)[C@H](/C=C(\C)C(=O)O)C(C)C)C(C)(C)C)C(C)(C)c1ccccc1 | > 3000 nM | > 3000 nM | 4% | > 3000 nM | – | –
CN[C@H](C(=O)N[C@H](C(=O)N(C)[C@H](/C=C(\C)C(=O)O)C(C)C)C(C)(C)C)C(C)(C)Cc1ccccc1 | 219 nM | 6 nM | 87% | 3 nM | – | –
CN[C@H](C(=O)N[C@H](C(=O)N(C)[C@H](/C=C(\C)C(=O)O)C(C)C)C(C)(C)C)C(C)(C)C | > 3000 nM | 180 nM | 43% | 114 nM | – | –
CCCCCCCCOC(=O)/C(C)=C/[C@H](C(C)C)N(C)C(=O)[C@@H](NC(=O)[C@@H](NC)C(C)(C)c1ccccc1)C(C)(C)C | > 3000 nM | 1630 nM | 26% | 150 nM | – | –
CN[C@H](C(=O)N[C@H](C(=O)N(C)[C@@H](/C=C(\C)C(=O)O)C(C)C)C(C)(C)C)C(C)(C)c1ccccc1 (single isomer, unassigned) | > 3000 nM | 1650 nM | 0% | 605 nM | – | –
C/C(=C\[C@H](C(C)C)N(C)C(=O)[C@@H](NC(=O)[C@@H](NCCO)C(C)(C)c1ccccc1)C(C)(C)C)C(=O)O | > 3000 nM | 616 nM | 90% | 183 nM | – | –
CN[C@H](C(=O)N[C@H](C(=O)N(C)[C@H](/C=C(\C)C(=O)O)C(C)C)C(C)(C)C)C1(c2ccccc2)CCCCC1 | > 3000 nM | 363 nM | 5% | 204 nM | – | –
CS[C@H](C(=O)N[C@H](C(=O)N(C)[C@H](/C=C(\C)C(=O)O)C(C)C)C(C)(C)C)C(C)(C)c1ccccc1 | > 6000 nM | 1150 nM | 79% | 691 nM | – | –
CNC(=O)CN[C@H](C(=O)N[C@H](C(=O)N(C)[C@H](/C=C(\C)C(=O)O)C(C)C)C(C)(C)C)C(C)(C)c1ccccc1 | > 3000 nM | > 3000 nM | 0% | > 3000 nM | – | –
C/C(=C\[C@H](C(C)C)N(C)C(=O)[C@@H](NC(=O)[C@@H](C(C)(C)c1ccccc1)S(C)(=O)=O)C(C)(C)C)C(=O)O | > 3000 nM | 2110 nM | 80% | 1750 nM | – | –
CN[C@H](C(=O)N[C@H](C(=O)N(C)[C@H](C[C@H](C)C(=O)O)C(C)C)C(C)(C)C)C(C)(C)c1ccccc1 | > 3000 nM | 69 nM | 74% | 48 nM | – | –
CN[C@H](C(=O)N[C@H](C(=O)N(C)[C@H](/C=C(\C)C(=O)O)C(C)C)C(C)(C)C)[C@H](C)c1ccccc1 | > 3000 nM | 584 nM | 77% | 438 nM | – | –
CCCCCC(C)(C)[C@H](NC)C(=O)N[C@H](C(=O)N(C)[C@H](/C=C(\C)C(=O)O)C(C)C)C(C)(C)C | 513 nM | 19 nM | 72% | 9 nM | – | –
CN[C@H](C(=O)N[C@H](C(=O)N(C)[C@H](/C=C(\C)C(=O)NCCc1ccccc1)C(C)C)C(C)(C)C)C(C)(C)c1ccccc1 | 1770 nM | 226 nM | 72% | 163 nM | – | –

Compound | IC50 [1] | IC50 ([2]; Homo sapiens, KB) | inhibition [3] | IC50 ([4]; Homo sapiens, KB 3-1) | IC50 ([2]; kb) | IC50 ([4]; kb 3-1)
C/C(=C\[C@H](C(C)C)N(C)C(=O)[C@@H](NC(=O)[C@@H](N)C(C)(C)c1ccccc1)C(C)(C)C)C(=O)O (stereo in doubt; 63) | – | – | 49% | – | – | –
C/C(=C\[C@H](C(C)C)N(C)C(=O)[C@@H](NC(=O)CC(C)(C)c1ccccc1)C(C)(C)C)C(=O)O | > 3000 nM | > 3000 nM | 21% | > 3000 nM | – | –
CN[C@H](C(=O)N[C@H](C(=O)N(C)[C@H](/C=C(\C)C(N)=O)C(C)C)C(C)(C)C)C(C)(C)c1ccccc1 | > 3000 nM | 162 nM | 72% | 65 nM | – | –
CN[C@H](C(=O)N[C@H](C(=O)N(C)[C@H](/C=C(\C)C(=O)O)Cc1ccccc1)C(C)(C)C)C(C)(C)c1ccccc1 | > 3000 nM | 1320 nM | 44% | 479 nM | – | –
CN[C@H](C(=O)N[C@@H](C(=O)N(C)[C@H](/C=C(\C)C(=O)O)C(C)C)C(C)(C)C)C(C)(C)c1ccccc1 | > 3000 nM | > 3000 nM | 1% | > 3000 nM | – | –
CN[C@H](C(=O)N[C@H](C(=O)N(C)[C@H](/C=C(\C)C(=O)O)C(C)C)C(C)(C)C)C1(c2ccccc2)CCCC1 | 2660 nM | 63 nM | 77% | 59 nM | – | –
C/C(=C\[C@H](C(C)C)N(C)C(=O)[C@@H](NC(=O)[C@@H](NCc1ccccc1)C(C)(C)c1ccccc1)C(C)(C)C)C(=O)O | > 3000 nM | 1880 nM | 55% | 1790 nM | – | –
CN[C@H](C(=O)N[C@@H](C)C(=O)N(C)[C@H](/C=C(\C)C(=O)O)C(C)C)C(C)(C)c1ccccc1 | > 3000 nM | 902 nM | 8% | 381 nM | – | –
CC[C@H](NC(=O)[C@@H](NC)C(C)(C)c1ccccc1)C(=O)N(C)[C@H](/C=C(\C)C(=O)O)C(C)C | 1060 nM | 70 nM | 73% | 48 nM | – | –
C/C(=C\[C@H](C(C)C)N(C)C(=O)[C@@H](NC(=O)[C@@H](N1CCCC1)C(C)(C)c1ccccc1)C(C)(C)C)C(=O)O | > 3000 nM | 158 nM | 83% | 75 nM | – | –
C/C(=C\[C@H](C(C)C)N(C)C(=O)[C@@H](NC(=O)[C@H](Cc1ccccc1)C(C)(C)c1ccccc1)C(C)(C)C)C(=O)O | > 6000 nM | 2240 nM | 46% | 1690 nM | – | –
CN[C@H](C(=O)N[C@@H](Cc1ccccc1)C(=O)N(C)[C@H](/C=C(\C)C(=O)O)C(C)C)C(C)(C)c1ccccc1 | > 3000 nM | 2400 nM | 40% | 1320 nM | – | –
CN[C@H](C(=O)N[C@H](C(=O)N(C)[C@H](/C=C(\C)C(=O)NCc1ccc(-c2ccccc2)cc1)C(C)C)C(C)(C)C)C(C)(C)c1ccccc1 | > 3000 nM | 1680 nM | 11% | 667 nM | – | –
CN[C@H](C(=O)N[C@H](C(=O)N(C)[C@H](/C=C(\C)C(=O)O)C(C)C)C(C)(C)C)C1(c2ccccc2)CC1 | 1660 nM | 57 nM | 99% | 27 nM | – | –
C/C(=C\[C@H](C(C)C)N(C)C(=O)[C@@H](NC(=O)[C@@H](N)C(C)(C)c1ccccc1)C(C)(C)C)C(=O)O (stereo in doubt; 20) [listing 1 of 2 here] | – | – | 95% | – | – | –
C/C(=C\[C@H](C(C)C)N(C)C(=O)[C@@H](NC(=O)[C@@H](N)C(C)(C)c1ccccc1)C(C)(C)C)C(=O)O (stereo in doubt; 20) [listing 2 of 2 here] | > 3000 nM | – | – | – | 550 nM | 427 nM

— ChEMBL document CHEMBL1138753, “Synthesis and biological activity of analogues of the antimicrotubule agent N,beta,beta-trimethyl-L-phenylalanyl-N(1)-[(1S,2E)-3-carboxy-1-isopropylbut-2-enyl]- N(1),3-dimethyl-L-valinamide (HTI-286)” (J Med Chem, 2004)
